Source: ChEMBL document CHEMBL1765057, “Pyrazolo[4,3-d]pyrimidine bioisostere of roscovitine: evaluation of a novel selective inhibitor of cyclin-dependent kinases with antiproliferative activity” (J Med Chem, 2011)
Activity calls are given as the source filed them. The calls are words filed in the database; no cut-off is given here.

What was measured:
[1] = target: T1, Retinoblastoma-associated protein (Homo sapiens) (UniProt P06400); test: Inhibition of retinoblastoma protein in human MCF7 cells assessed as reduction of CDK1 level at 2.5 to 40 uM after 24 hrs by immunoblotting; type: cell-based
T1 sequence (whole entry): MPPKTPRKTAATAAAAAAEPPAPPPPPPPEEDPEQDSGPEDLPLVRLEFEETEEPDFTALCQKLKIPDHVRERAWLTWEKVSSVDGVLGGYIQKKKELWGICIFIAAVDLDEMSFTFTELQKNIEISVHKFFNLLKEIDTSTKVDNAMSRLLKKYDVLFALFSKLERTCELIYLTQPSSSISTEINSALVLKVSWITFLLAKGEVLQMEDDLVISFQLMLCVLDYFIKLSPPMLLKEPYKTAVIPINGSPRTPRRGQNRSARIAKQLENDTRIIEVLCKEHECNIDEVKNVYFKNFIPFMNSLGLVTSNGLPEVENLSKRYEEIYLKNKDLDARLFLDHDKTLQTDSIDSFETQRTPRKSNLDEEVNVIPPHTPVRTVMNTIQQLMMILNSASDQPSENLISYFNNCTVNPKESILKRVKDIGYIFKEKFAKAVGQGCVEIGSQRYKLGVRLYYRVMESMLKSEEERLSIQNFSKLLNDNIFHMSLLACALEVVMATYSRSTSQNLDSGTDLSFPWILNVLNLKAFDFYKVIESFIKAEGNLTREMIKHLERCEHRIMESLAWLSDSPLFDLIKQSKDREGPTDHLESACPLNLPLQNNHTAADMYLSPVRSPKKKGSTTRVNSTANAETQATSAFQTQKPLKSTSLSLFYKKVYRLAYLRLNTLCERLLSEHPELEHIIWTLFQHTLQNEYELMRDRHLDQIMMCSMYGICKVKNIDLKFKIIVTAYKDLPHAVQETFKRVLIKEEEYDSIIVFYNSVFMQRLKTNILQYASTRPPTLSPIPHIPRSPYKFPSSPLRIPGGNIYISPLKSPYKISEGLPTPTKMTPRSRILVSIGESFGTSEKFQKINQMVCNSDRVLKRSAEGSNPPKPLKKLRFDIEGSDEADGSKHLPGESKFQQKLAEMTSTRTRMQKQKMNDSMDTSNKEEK
In short: (§1)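 Asynchronous, exponentially growing MCF-7 cells were exposed 24 h to a range of concentrations. Total lysates were made in Laemmli buffer, run on SDS-PAGE and blotted to nitrocellulose. Membranes were probed overnight at 4 °C with specific or phosphospecific antibodies (pRb S249/T252, S780, S795, S807/811), with tubulin as loading control and ECL detection.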

U-266 = test: Induction of apoptosis in human U266 cells at 10 uM after 24 hrs; type: functional, cell-based
RPMI-8226 [2] = test: Cytotoxicity against human RPMI8226 cells after 72 hrs by fluoroskan ascent microplate reader analysis; type: functional, cell-based; details: RPMI-8226, 72 h
In short: (§2)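 Cells were grown in DMEM with 10% FCS and 4 mM glutamine at 37 °C under CO2, then plated at densities suited to each line. Compounds were added as 3-fold dilutions in triplicate for 72 h.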

MCF7 = test: Cell cycle arrest in human MCF7 cells assessed as reduction of actively replicating DNA level at 80 uM after 24 hrs using propidium iodide and BrdU staining by flow cytometry; type: functional, cell-based
In short: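 Subconfluent MCF-7 cells were treated for 24 h at a range of concentrations. They were pulse-labelled with 10 μM BrdU for 30 min at 37 °C, then trypsinized and fixed in ice-cold 70% ethanol. DNA was denatured in 2 M HCl and neutralized with borate. Cells were stained with fluorescein anti-BrdU and with propidium iodide plus RNase A, then analysed by flow cytometry at 488 nm.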

RPMI-8226 [3] = test: Cell cycle arrest in human RPMI8226 cells assessed as reduction of actively replicating DNA level at 80 uM after 24 hrs using propidium iodide and BrdU staining by flow cytometry; type: functional, cell-based
In short: (§3)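 Asynchronously growing RPMI-8226 multiple myeloma cells were exposed for 24 h. Cells were double-stained with propidium iodide and BrdU and analysed by flow cytometry for G1, S, G2/M and BrdU-positive fractions. The subG1 population was taken as indicative of apoptosis.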

[4] = target: Casein kinase II (Homo sapiens) (UniProt P67870+P68400+P19784); test: Inhibition of human recombinant CK2 at 10 uM; type: protein-complex assay
K562 = test: Cytotoxicity against human K562 cells after 72 hrs by fluoroskan ascent microplate reader analysis; type: functional, cell-based; details: K562, 72 h; in short: as §2
RPMI-8226 [5] = test: Cell cycle arrest in human RPMI8226 cells assessed as decrease in S phase cell population after 24 hrs using propidium iodide and BrdU staining by flow cytometry; type: functional, cell-based; in short: as §3
[6] = target: T1, Retinoblastoma-associated protein (Homo sapiens); test: Inhibition of retinoblastoma protein in human MCF7 cells assessed as reduction of cyclin A level at 2.5 to 40 uM after 24 hrs by immunoblotting; type: cell-based; in short: as §1
RPMI-8226 [7] = test: Induction of apoptosis in human RPMI8226 cells assessed as down-regulation of Mcl-1 after 24 hrs by immunoblot analysis; type: functional, cell-based
In short: (§4)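 RPMI-8226 cells were treated continuously for 24 h, and total lysates were made in Laemmli buffer, run on SDS-PAGE and blotted to nitrocellulose. Loading was checked with Ponceau-S. Membranes were blocked in milk or BSA, probed overnight at 4 °C with antibodies to PARP, caspase-3 and Mcl-1, then peroxidase secondary (1:2000), with ECL detection.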

RPMI-8226 [8] = test: Induction of apoptosis in human RPMI8226 cells assessed as increase in caspase3 activation after 24 hrs by immunoblot analysis; type: functional, cell-based
BT-474 = test: Cytotoxicity against human BT474 cells after 72 hrs by fluoroskan ascent microplate reader analysis; type: functional, cell-based; details: BT-474, 72 h; in short: as §2
RPMI-8226 [9] = test: Induction of apoptosis in human RPMI8226 cells assessed as induction of PARP cleavage after 24 hrs by immunoblot analysis; type: functional, cell-based; in short: as §4
[10] = target: MAP kinase-activated protein kinase 5 (Homo sapiens) (UniProt Q8IW41); test: Inhibition of human recombinant PRAK at 10 uM
MAP kinase-activated protein kinase 5 (Homo sapiens), sequence (Q8IW41 whole entry): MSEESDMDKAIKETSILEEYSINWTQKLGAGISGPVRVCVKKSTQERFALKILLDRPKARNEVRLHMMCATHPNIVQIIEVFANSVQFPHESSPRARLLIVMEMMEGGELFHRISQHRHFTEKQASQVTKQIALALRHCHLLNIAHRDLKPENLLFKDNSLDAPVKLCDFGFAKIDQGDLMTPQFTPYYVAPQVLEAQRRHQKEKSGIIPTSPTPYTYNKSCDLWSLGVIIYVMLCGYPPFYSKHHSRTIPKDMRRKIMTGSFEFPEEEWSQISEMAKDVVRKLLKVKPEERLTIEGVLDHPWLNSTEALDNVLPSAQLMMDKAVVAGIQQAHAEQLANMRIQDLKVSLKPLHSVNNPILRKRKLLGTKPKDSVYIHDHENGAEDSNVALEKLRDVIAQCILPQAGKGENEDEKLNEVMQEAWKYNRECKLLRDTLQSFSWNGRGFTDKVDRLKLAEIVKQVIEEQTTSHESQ

[11] = target: T1, Retinoblastoma-associated protein (Homo sapiens); test: Inhibition of retinoblastoma protein phosphorylation at Ser249/Thr252, Ser807/811, Ser780, and Ser795 in human MCF7 cells after 24 hrs by immunoblotting; type: cell-based; in short: as §1
[12] = target: Cellular tumor antigen p53 (Homo sapiens) (UniProt P04637); test: Induction of p53-dependent transcriptional activity in human MCF7 cells assessed as increase of p21 WAF1 level at 10 uM after 24 hrs by immunofluorescence assay; type: cell-based; details: in the assay text read “by immunoblotting analysis” for “by immunofluorescence assay”
Cellular tumor antigen p53 (Homo sapiens), sequence (P04637 whole entry, looked up): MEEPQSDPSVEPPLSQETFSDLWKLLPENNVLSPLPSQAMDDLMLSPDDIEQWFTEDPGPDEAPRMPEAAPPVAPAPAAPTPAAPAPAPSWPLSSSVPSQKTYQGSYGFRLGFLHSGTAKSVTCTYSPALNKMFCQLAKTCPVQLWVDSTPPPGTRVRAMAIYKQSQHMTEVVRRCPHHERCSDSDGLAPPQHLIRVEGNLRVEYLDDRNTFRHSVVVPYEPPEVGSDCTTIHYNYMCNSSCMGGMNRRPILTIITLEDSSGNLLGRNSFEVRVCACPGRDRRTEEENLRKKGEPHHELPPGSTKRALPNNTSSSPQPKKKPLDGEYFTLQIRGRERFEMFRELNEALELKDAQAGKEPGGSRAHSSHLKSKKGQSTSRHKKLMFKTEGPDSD
In short: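 MCF-7 cells were exposed 24 h to 10 μM. Total lysates were made in Laemmli buffer, run on SDS-PAGE and blotted to nitrocellulose, then probed with antibodies to p53, p21WAF1 and Mdm-2, with peroxidase secondary and ECL detection.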

HCT-116 = test: Cytotoxicity against human HCT116 cells after 72 hrs by fluoroskan ascent microplate reader analysis; type: functional, cell-based; details: HCT-116, 72 h; in short: as §2
RPMI-8226 [13] = test: Induction of apoptosis in human RPMI8226 cells assessed as cleaved fragmentation of caspase3 after 24 hrs by immunoblot analysis; type: functional, cell-based; in short: as §4
RPMI-8226 [14] = test: Cell cycle arrest in human RPMI8226 cells assessed as accumulation at sub-G1 phase after 24 hrs using propidium iodide and BrdU staining by flow cytometry; type: functional, cell-based; in short: as §3
[15] = target: Casein kinase I isoform alpha (Homo sapiens) (UniProt P48729); test: Inhibition of human recombinant CK1 at 10 uM
Casein kinase I isoform alpha (Homo sapiens), sequence (P48729 2-337 limits assumed): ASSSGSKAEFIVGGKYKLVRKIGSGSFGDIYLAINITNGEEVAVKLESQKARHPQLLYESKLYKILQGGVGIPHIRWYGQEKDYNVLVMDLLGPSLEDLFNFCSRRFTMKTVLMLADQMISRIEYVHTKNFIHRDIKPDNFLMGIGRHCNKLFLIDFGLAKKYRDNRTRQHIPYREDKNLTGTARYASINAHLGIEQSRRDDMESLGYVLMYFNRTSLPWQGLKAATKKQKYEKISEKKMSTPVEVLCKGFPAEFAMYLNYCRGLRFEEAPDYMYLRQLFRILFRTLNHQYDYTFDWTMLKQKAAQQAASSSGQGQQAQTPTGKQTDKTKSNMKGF

CC[C@H](CO)Nc1nc(NCc2ccccc2)c2[nH]nc(C(C)C)c2n1
inhibition [1]: inactive
Activity (U-266): Active
IC50 (RPMI-8226 [2]): 3.6 µM
Activity (MCF7): Active
Activity (RPMI-8226 [3]): Active
inhibition [4]: 19%
IC50 (K562): 7.7 µM
Activity (RPMI-8226 [5]): Active
inhibition [6]: inactive
Activity (RPMI-8226 [7]): Active
Activity (RPMI-8226 [8]): Active
IC50 (BT-474): 8.5 µM
Activity (RPMI-8226 [9]): Active
inhibition [10]: 30%
inhibition [11]: Dose-dependent effect
Activity [12]: Active
IC50 (HCT-116): 11 µM
Activity (RPMI-8226 [13]): Active
Activity (RPMI-8226 [14]): Active
inhibition [15]: 7%
